Only some compounds are listed: those with a hit (about 3.8% of all), similar ones and a draw of the others.
KCNQ1 block: inhibitors of human KCNQ1 potassium channel. P51787. CHO-K1 KCNQ1, FluxOR thallium flux fluorescence; hits give high values. B-score at 10 µM. hit rate 1.3% among 310,000. AID 2642;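 active means compounds whose thallium flux B-score, printed positive for inhibition, exceeds three library SD while starting fluorescence stays within three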;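 further: channel opened by potassium depolarization with thallium stimulus after 20 min compound exposure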
KCNK3 block: human KCNK3 channel inhibition, primary screen; O14649; CHO-KCNK3 thallium flux, FluxOR fluorescence; hits give low values; B-score at 10 µM; hit rate 0.84% among 340,000; AID 602410;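 active means B-score under library mean minus 4 SD, starting fluorescence ratio at most library mean plus 5 SD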;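 further: more negative B-score means stronger inhibition of thallium flux through KCNK3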
hERG rescue: compounds protecting human hERG from proarrhythmic drug block. Q12809. CHO-hERG, FluxOR thallium flux, dofetilide IC70 present. activation (rescue from dofetilide block), less the hit threshold, % at 10 µM. hit rate 0.51% among 310,000;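 active means activation above the mean of controls blocked by dofetilide plus 5 SD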;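 further: thallium influx through hERG after potassium depolarization seen as dye fluorescence rise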
Target sequence (Q12809 whole entry, looked up): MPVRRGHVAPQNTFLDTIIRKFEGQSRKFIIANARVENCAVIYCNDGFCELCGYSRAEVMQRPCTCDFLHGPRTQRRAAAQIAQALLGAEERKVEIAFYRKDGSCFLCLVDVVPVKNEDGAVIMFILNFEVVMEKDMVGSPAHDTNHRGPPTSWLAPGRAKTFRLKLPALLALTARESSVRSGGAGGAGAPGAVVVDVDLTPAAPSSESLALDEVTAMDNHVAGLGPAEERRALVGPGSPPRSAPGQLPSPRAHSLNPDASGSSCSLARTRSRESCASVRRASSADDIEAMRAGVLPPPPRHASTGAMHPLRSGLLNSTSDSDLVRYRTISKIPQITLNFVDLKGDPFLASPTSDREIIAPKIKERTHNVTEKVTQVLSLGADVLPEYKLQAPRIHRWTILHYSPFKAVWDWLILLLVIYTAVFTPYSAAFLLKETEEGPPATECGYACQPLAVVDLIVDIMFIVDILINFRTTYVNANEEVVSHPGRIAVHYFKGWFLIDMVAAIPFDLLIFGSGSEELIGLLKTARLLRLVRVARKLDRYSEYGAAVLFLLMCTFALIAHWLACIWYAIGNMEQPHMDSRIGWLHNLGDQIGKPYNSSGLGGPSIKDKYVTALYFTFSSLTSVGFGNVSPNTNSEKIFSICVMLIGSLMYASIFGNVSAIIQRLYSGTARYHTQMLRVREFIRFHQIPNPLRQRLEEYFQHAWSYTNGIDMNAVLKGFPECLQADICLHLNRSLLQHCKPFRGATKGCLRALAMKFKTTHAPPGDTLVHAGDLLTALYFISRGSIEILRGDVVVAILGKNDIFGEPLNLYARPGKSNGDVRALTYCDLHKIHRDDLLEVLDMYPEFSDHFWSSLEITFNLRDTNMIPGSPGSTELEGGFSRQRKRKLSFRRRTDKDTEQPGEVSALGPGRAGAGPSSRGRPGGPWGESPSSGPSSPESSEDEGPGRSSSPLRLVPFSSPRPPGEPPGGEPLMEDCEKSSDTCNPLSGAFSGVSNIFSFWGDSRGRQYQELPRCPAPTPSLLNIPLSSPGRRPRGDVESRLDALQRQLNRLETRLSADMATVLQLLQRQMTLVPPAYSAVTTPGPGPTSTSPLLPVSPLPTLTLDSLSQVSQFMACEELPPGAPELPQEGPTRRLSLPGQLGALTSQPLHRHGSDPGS
Kir21 block: Kir2.1 (mouse) channel inhibition. HEK293-Kir2.1, FluxOR thallium flux fluorescence; hits give low values. B-score at 10 µM. hit rate 0.85% among 310,000;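 active means fluorescence ratio B-score at or below minus 3 SD of library scores, with starting-brightness B-score within 2 SD, cut at about -4.2 in these data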;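 further: channel flux triggered by added potassium and thallium sulfate stimulus; B-score of peak minus minimum fluorescence over baseline after thallium stimulus; more negative B-score means stronger Kir2.1 block with less thallium influx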
KCNQ1 pot: potentiators or activators of human KCNQ1 potassium channel; P51787; CHO-K1 KCNQ1, thallium flux FluxOR fluorescence; hits give high values; B-score at 10 µM; hit rate 0.35% among 310,000; AID 2648;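 active means fluorescence ratio B-score, a plate-corrected score, at least three library SD, with initial intensity B-score within 5 SD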
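Medium – assay buffer, equal DMSO in all wells · Material – CHO-K1 cell line with stable KCNQ1 potassium channel expression · Signal – kinetic FluxOR thallium fluorescence, 10-s 1-Hz baseline, 110-s post-stimulus read · Compound – single concentration per compound, DMSO matched to controls · Schedule – 37 °C overnight plating, 90-min dark dye load, 20-min compound pretreatment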
KCNK9 inh: blocks the human KCNK9 two-pore domain potassium channel; hit rate 1.2% among 310,000; B-score at 10 µM; HEK293 KCNK9, FluxOR thallium flux fluorescence; hits give low values; AID 488922;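 active means ratio B-score over 3 SD below the library mean, with starting fluorescence within 5 SD of its mean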;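 further: negative B-score means less thallium flux so channel inhibition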
Numbers without * were called inactive; i = inactive; . = no result given.

SMILES | KCNQ1 block | KCNK3 block | hERG rescue | Kir21 block | KCNQ1 pot | KCNK9 inh
N#Cc1c(N)sc(=S)c2c1CCCCC2 | i | i | -12.7 | -0.67 | i | i
CS(=O)(=O)N1c2cccc3cccc(c23)S1(=O)=O | i | i | 1.2 | -0.59 | i | i
Cc1ccc(OCC(=O)Nc2ccccc2N2CCOCC2)c(C)c1 | i | i | -4.2 | -8.87* | i | i
CCN(CC)S(=O)(=O)c1cccc(C(=O)NC(C(=O)NC2=NCCS2)C(C)C)c1 (stereo unspecified) | i | i | -6.2 | -1.06 | i | i
CCCCNCCOc1ccccc1-c1ccccc1 | i | i | -13.5 | -4.4* | i | i
CCOC(=O)/C(=C\Nc1ccccc1C(F)(F)F)Sc1ncc(C(F)(F)F)cc1Cl | 7* | i | -17.9 | 0.08 | i | i
Cc1ccc(C2(c3ccc(C)cc3)CC2C(=O)Nc2ccc([N+](=O)[O-])cc2O)cc1 (stereo unspecified) | 11* | i | -10.9 | 0.68 | i | i
COc1ccc2o/c(=N\O)c(C(=O)Nc3ccc(C)cc3)cc2c1 | 6* | i | -10.8 | -1.49 | i | i
COc1ccc(C(=O)C[n+]2cc(-c3ccc(OC)cc3)n3c2CCCC3)cc1 | i | i | -4.6 | -0.08 | i | i
CCSc1ccccc1C(=O)NCCCn1ccnc1 | i | i | 4.8* | 1.07 | i | i
COc1ccc(CC(=O)NC2CCSc3ccccc32)c(OC)c1 (stereo unspecified) | i | i | -10.2 | -5.9* | i | i
CC(=O)n1cc(N(C(=O)CCl)c2ccc([N+](=O)[O-])cc2)c2ccccc21 | 7* | i | -13.3 | -3.02 | i | i
Fc1cccc2sc(Nc3nc4ccccc4s3)nc12 | i | i | 13.1* | -0.1 | i | i
CCn1c(=O)c(C(=O)NNC(=O)c2ccccc2)c(O)c2ccccc21 | i | i | -6.3 | 0.48 | i | i
CCN1CCN(c2ncnc3c2c(-c2ccccc2)cn3-c2ccc(F)cc2)CC1 | i | i | -14.6 | -1.33 | i | i
OC(c1ccccc1)(c1ccccc1)c1nccc2ccccc12 | . | -10.1* | . | . | . | .
O=Cc1[nH]c2ccccc2c1N(C(=O)CCl)c1ccc([N+](=O)[O-])cc1 | 9* | i | -26.9 | -5.55* | i | i
CCCN(CCC)CC(O)Cn1cc(/C=C/C(=O)c2ccccc2)c2ccccc21 (stereo unspecified) | i | i | -20.0 | -4.18 | i | i
O=C(CSc1nccn1-c1ccc(Cl)cc1)N1CCCc2ccccc21 | i | i | -9.2 | -9.34* | i | i
Cn1c(SCC(=O)c2ccc3c(c2)OCCO3)nnc1C(F)(F)F | i | i | -2.0 | 0.02 | i | i
COC(=O)C1CN(S(=O)(=O)c2ccc(NC(C)=O)cc2)CCS1 (stereo unspecified) | i | i | -8.0 | 0.32 | i | i
N#Cc1c(NCCN)nc(-c2ccccc2)c2c1CCCC2 | i | i | -9.1 | -6.04* | i | i
COc1ccc(C(=O)NNC(=O)CSc2nc3c([nH]2)c(=O)n(C)c(=O)n3C)cc1 | i | i | -12.0 | 0.69 | i | i
NS(=O)(=O)c1ccc(NC(=S)NCc2cccs2)cc1 | i | i | 6.6* | -0.59 | i | i
N#CC1=C(N)SC(N)=C(C#N)C1Cc1ccccc1 | 9* | i | -13.0 | -0.79 | i | i
SMILES | KCNQ1 block | KCNK3 block | hERG rescue | Kir21 block | KCNQ1 pot | KCNK9 inh
COc1cc(NC(=O)Cn2cnc3sc(C)c(S(=O)(=O)N4CCN(C)CC4)c3c2=O)cc(OC)c1OC | i | . | -8.2 | -0.18 | i | i
COCCCNCCCCOc1ccccc1-c1ccccc1 | i | i | -5.0 | -4.55* | i | i
Cc1ccc(CNC(=O)CCn2nc(-c3ccc(Cl)cc3)ccc2=O)cc1 | i | i | -10.7 | -1.53 | i | i
C=C(C)Cc1c(C)c(C#N)c2[nH]c3ccccc3n2c1=O | i | i | -4.6 | -0.17 | i | i
O=C(C[n+]1cc(-c2ccc(Cl)cc2)n2c1CCC2)N1c2ccccc2Sc2ccccc21 | i | i | -16.7 | -0.1 | i | i
CC1(C)SCC2C(=O)N3C(CSC3(C)C)C(=O)N21 (stereo unspecified) | i | i | -2.0 | 2.24 | i | i

Source: PubChem
